Bioassay records deposited in PubChem by Broad Institute.
A selection: hits, their analogues and other compounds. The true share with any hit is near 3.2%.
DENV2 CPE – inhibitors of DENV2 cytopathic effect; AID 651640; CPE inhibition, % at 9.99 µM; 1.7% of 350,000 active; DENV2-infected cells, cytopathic effect rescue, plate reader; in the data active = CPE inhibition above about 20%, passing the limit was not always enough; tested in BHK-21 cells;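 note: 0% = median of neutral control wells and 100% = median of positive control wells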
S100A4 inh HTS – inhibitors of human S100A4 binding to myosin IIA peptide. inhibition, % at 10.7 µM. P26447. 0.14% of 360,000 active. S100A4/TAMRA-MyoIIA peptide fluorescence polarization;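 active = mean inhibition of at least 70% across replicates, with every replicate also reaching that level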
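Test system – S100A4 monomer (human) · Compound – single-point compound testing · Schedule – 5 min incubation before reading · Probe or stimulus – TAMRA-labelled myosin IIA heavy-chain peptide probe, 5 nM · Benchmarks – neutral control DMSO, positive control TFP · Medium – Calcium-containing HEPES buffer, pH 7.2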
Cneo AK release – Cryptococcus neoformans lysis via adenylate kinase release; C. neoformans lysis, adenylate kinase release luminescence, 4 h; normalised: neutral wells 0, clomiphene wells 100; lysis activity, % at 15 µM; 0.2% of 360,000 active; AID 651654;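 active = mean lysis activity across replicates of at least 80%, whatever share of replicates individually reach that level; inactive = mean lysis activity below 80%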
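Material: C. neoformans cells | Amount: Yeast cell density of 5 × 10^6 cells/mL | Medium: Fresh YPD growth medium | Dosing: Single dose | Times: Static 4 h at 37 °C with compound, 1 h detection | Detection: AK luminescence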
Ecoli rRNA inh – selective bacterial rRNA inhibition in E. coli | E. coli WT GFP vs humanized-ribosome RFP mutants, fluorescence, 24 h; stronger effect = lower value; DMSO median 0, no signal -100 | GFP signal change (wild-type ribosome), % (test concentration not listed) | 1.6% of 350,000 active;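 active = significant combined selectivity score with lowered wild-type GFP, culture density cut under 30%, mutant RFP and density less affected; inactive = any of these conditions unmet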
AF4-AF9 inh – blocks AF4 peptide binding to human AF9. inhibition, % at 10 µM. AID 651704. 0.47% of 350,000 active. AlphaScreen, biotin-AF4 peptide binding to FLAG-AF9;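 active = every replicate reaching a set inhibition limit, whatever the replicate mean, cut at about 25% in these data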;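 note: 0% = plate neutral control median and 100% = total signal loss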
Target sequence (P42568 whole entry, looked up): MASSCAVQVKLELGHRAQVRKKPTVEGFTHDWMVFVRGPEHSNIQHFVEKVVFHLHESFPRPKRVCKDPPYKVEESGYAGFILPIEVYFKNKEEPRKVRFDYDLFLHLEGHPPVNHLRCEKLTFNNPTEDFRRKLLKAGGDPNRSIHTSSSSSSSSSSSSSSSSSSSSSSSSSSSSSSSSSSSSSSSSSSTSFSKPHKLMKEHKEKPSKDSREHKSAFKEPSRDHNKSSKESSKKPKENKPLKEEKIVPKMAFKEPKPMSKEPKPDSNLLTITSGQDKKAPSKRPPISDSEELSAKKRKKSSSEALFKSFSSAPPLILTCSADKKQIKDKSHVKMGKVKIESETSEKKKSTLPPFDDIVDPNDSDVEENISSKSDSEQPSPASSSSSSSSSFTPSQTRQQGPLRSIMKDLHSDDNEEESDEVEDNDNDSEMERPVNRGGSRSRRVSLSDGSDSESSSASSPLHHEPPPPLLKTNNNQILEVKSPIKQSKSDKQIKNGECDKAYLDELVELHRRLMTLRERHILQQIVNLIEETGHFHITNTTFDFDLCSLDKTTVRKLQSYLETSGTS
PfHsp90 set2 – growth inhibition of yeast expressing Plasmodium Hsp90; 0.32% of 310,000 active; S. cerevisiae expressing PfHsp90, BacTiter-Glo ATP, 48 h; yeast lacking PDR1 and PDR3 efflux regulators; inhibition, % at 9.4 µM;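 active = every replicate shows inhibition above about 80%, whatever the replicate mean, limit read from the data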;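 note: 0% = DMSO neutral controls and 100% = 20 µM radicicol positive controls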
The depositor's hits bear a star; ? = inconclusive; · = no result shown; ! = not confirmed by another sample.

SMILES	DENV2 CPE	S100A4 inh HTS	Cneo AK release	Ecoli rRNA inh	AF4-AF9 inh	PfHsp90 set2
CCN(c1ccccc1)S(=O)(=O)c1ccc(OC)c(OC)c1	2	-2	·	-18*	1	-16
COc1ccc(NC(C)(C)c2nnnn2-c2c(C)cccc2C)cc1	2	4	·	-25*	5	-3
C/C=C/c1ccc([C@H]2[C@@H](CNC(C)=O)N(C(=O)Cc3ccncc3)[C@H]2CO)cc1	-10	1	13	3	0	·
Cc1noc(C)c1NC(=O)N(C)C[C@H]1Oc2ccc(NS(=O)(=O)c3ccc(F)cc3)cc2CC(=O)N([C@@H](C)CO)C[C@H]1C	-12	-8	0	2	-1	·
C[C@@H]1CN([C@@H](C)CO)C(=O)Cc2cc(NC(=O)CCCN(C)C)ccc2O[C@H]1CN(C)C	-4	-11	1	0	-6	·
C[C@@H]1CN([C@H](C)CO)C(=O)c2cc(NC(=O)Cn3cnnn3)ccc2O[C@H]1CN(C)Cc1ccc(-c2ccccc2)cc1	3	1	15	0	9	·
C[C@H](CO)N1C[C@H](C)[C@@H](CN(C)C(=O)NC2CCCCC2)OCCCC[C@H](C)Oc2ccc(NC(=O)C3CCCCC3)cc2C1=O	?	8	-1	0	-2	·
O=C(CSc1nc2ccccc2[nH]1)Nc1ccc(N2CCOCC2)cc1	?	-7	-6	1	2	2
Cc1cccc(CS(=O)(=O)Cc2ccc(C(=O)NC(C)c3ccccc3)o2)c1 (configuration not stated)	3	2	-1	-2	-11	-3
Cc1ccc(S(=O)(=O)Nc2ccc3c(c2)CC(=O)N([C@H](C)CO)C[C@H](C)[C@H](CN(C)Cc2ccc(Oc4ccccc4)cc2)O3)cc1	50*	6	-11	1	-11	·
COC(=O)c1c(-c2ccc(SC)cc2)sc2ccccc12	74*	-2	-4	6	-14	-26
CC(=O)N1CCCCN2[C@@H](CO)[C@H](c3ccc(-c4cccc(C(=O)N(C)C)c4)cc3)[C@@H]2C1	-7	102*	1	5	-4	·
CC(=O)N1CCCCN2[C@H](CO)[C@H](c3ccc(C#Cc4ccccc4F)cc3)[C@H]2C1	-11	11	0	-1	1	·
CC(Oc1ncnc2ccccc12)C(=O)Nc1cccc(S(=O)(=O)N2CCOCC2)c1 (configuration not stated)	-6	1	0	-7	29*	-2
COc1ccc(CC(=O)Nc2nccs2)cc1OC	·	·	·	·	·	-15
C[C@@H]1CCCCO[C@@H](CN(C)C(=O)c2ccncc2)[C@@H](C)CN([C@H](C)CO)C(=O)c2cc(NC(=O)NC3CCCCC3)ccc2O1	27*	·	1	-9	·	·
COc1cccc(-c2ccc([C@H]3[C@H](CO)N4C(=O)CN(C(=O)C5CCOCC5)C[C@@H]34)cc2)c1	0	-21	·	6	-2	·
C=CC(C)(O)CCC=C(C)C (configuration not stated)	101*	-3	3	11	-3	-5
Nc1ccc(Sc2nc3ccccc3[nH]2)cc1	-5	13	·	-22*	0	0
O=C(c1cccnc1)N1C[C@@H]2[C@H](c3ccccc31)[C@H](CO)N2C(=O)C1CCCCC1	-5	10	4	2	0	·
CCOc1cc(/C=C2\SC(=Nc3ccccc3)N(c3ccccc3)C2=O)ccc1OCC(=O)O	7	-18	·	-31*	7	9
N#CCCN1CCN(C(=S)c2ccc(-c3ccc(Cl)cc3)o2)CC1	·	-3	0	-28*	·	·
CN(C)CCCNC(=O)C[C@H]1CC[C@H](NC(=O)c2ccccc2F)[C@@H](CO)O1	-3	28	-2	·	-1	·
S=c1[nH]nc(-c2ccncc2)n1/N=C/C=C/c1ccccc1	4	0	·	-23*	-2	-18
CN1C(=O)c2cc(NC(=O)c3cccc(F)c3)ccc2OC[C@H]2O[C@@H](CC(=O)N3CCc4ccccc4C3)CC[C@@H]21	6	-12	4	-26*	1	·
SMILES	DENV2 CPE	S100A4 inh HTS	Cneo AK release	Ecoli rRNA inh	AF4-AF9 inh	PfHsp90 set2
CC12CCC(C(=O)N3CCC(Cc4ccccc4)CC3)(C(=O)C1=O)C2(C)C (configuration not stated)	-4	2	·	-23*	14	6
CCC(=O)Nc1ccc2c(c1)OC[C@H](C)N(C(=O)COC)C[C@H](C)[C@H](OC)CN(C)C2=O	11	2	0	-1	6	·
O=S(=O)(N[C@H]1CC[C@@H](CCn2cc(C3(O)CCCC3)nn2)O[C@@H]1CO)c1ccc(Cl)cc1	-2	7	-4	-3	-1	·
C[C@H]1CN([C@@H](C)CO)C(=O)c2cc(C#CCN(C)C)cnc2O[C@H]1CN(C)Cc1ccccc1F	8	4	-1	1	3	·
CCCc1[nH]n(-c2nc3ccccc3s2)c(=O)c1C=NCC1CCCO1 (configuration not stated)	·	1	-3	-25*	·	·
CC(C)CNC(=O)COC(=O)c1cccc(S(=O)(=O)NCC(F)(F)F)c1	9	0	-2	4	25*	-3
Cc1nc2c(C)cccc2c(SC(=N)N)c1CC=C(Cl)Cl	-1	-4	·	-21*	2	10
C[C@@H]1CN([C@H](C)CO)C(=O)c2cc(NC(=O)c3ccncc3)ccc2O[C@@H](C)CCCCO[C@@H]1CN(C)S(=O)(=O)c1cccs1	-5	-10	-7	-3	-1	·
CCCNC(=O)N1C[C@@H](C)[C@H](OC)CN(C)C(=O)c2cc(NC(=O)C3CCC3)ccc2OC[C@H]1C	·	·	·	2	·	·
C[C@H]1CN([C@@H](C)CO)C(=O)Cc2cc(NC(=O)Cc3ccccc3)ccc2O[C@H]1CN(C)Cc1ccc2c(c1)OCO2	-11	5	-4	-2	-2	·
C[C@H](CO)N1C[C@H](C)[C@H](CN(C)C(=O)NC2CCCCC2)Oc2ccc(NC(=O)Cc3cn(C)c4ccccc34)cc2CC1=O	-2	-12	0	0	1	·
COc1ccccc1OCCCCN1CCCCC1	1	-4	3	27	1	4
